According to ChEMBL document CHEMBL1122364, “Preparation of 2-amino-4(3H)-oxopyrimido[5,4-b] [1,4]thiazines (5-thiapterins) and their evaluation as cofactors for phenylalanine hydroxylase” (J Med Chem, 1983):

Target: T1, Phenylalanine-4-hydroxylase (Rattus norvegicus, UniProt P04176)
T1 sequence (P04176 whole entry): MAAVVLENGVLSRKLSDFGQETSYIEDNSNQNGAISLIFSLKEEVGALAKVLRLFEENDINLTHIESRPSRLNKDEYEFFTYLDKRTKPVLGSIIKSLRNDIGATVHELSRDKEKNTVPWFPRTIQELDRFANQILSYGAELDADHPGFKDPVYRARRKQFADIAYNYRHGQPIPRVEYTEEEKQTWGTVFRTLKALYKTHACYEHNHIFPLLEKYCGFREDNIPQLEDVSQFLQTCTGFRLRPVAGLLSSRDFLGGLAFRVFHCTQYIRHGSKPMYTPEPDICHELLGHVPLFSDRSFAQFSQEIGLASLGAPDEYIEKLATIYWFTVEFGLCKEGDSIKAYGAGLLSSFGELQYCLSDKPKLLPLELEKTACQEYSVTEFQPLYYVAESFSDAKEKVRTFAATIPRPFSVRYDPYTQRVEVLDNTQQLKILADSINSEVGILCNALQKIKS
Assay: Tested for competitive binding inhibition against phenylalanine hydroxylase in rat liver
Outline: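 Initial rate of tyrosine formation followed at 25 °C as the rise in absorbance at 275 nm. The cofactor was 6-MePH₄ at 12.5–50 μM.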

Compared with Nc1nc(O)c2c(n1)NCC(c1ccccc1)[S+]2[O-] (stereo unspecified), CC1CNc2nc(N)nc(O)c2[S+]1[O-] (stereo unspecified) is 18-fold higher in Ki: 7 µM for the first, 125 µM for the second. The first binds more tightly here.

First: Nc1nc2c(c(=O)[nH]1)SC(c1ccccc1)CN2 (stereo unspecified)
Second: CC1CNc2nc(N)[nH]c(=O)c2S1 (stereo unspecified)
The Ki of the first is 180-fold lower: 0.2 µM for the first, 36 µM for the second. The first binds more tightly here.

First: Nc1nc(N)c(Sc2ccccc2)c(O)n1
Second: Nc1nc(O)c2c(n1)SCC(c1ccccc1)N2 (stereo unspecified)
The Ki of the first is 110-fold lower: 4.7 µM for the first, 500 µM for the second. The first binds more tightly here.

Compared with Nc1nc(O)c2c(n1)NCC[S+]2[O-] (stereo unspecified), Nc1nc(O)c2c(n1)NCCS2 is 4.7-fold lower in Ki: 400 µM for the first, 85 µM for the second.

System: not listed separately
Assay: Michaelis-Menten constant was determined for the compound

First: CC1CNc2nc(N)[nH]c(=O)c2N1 (stereo unspecified)
Second: Nc1nc(O)c2c(n1)NCC(c1ccccc1)N2 (stereo unspecified)
The Km of the first is 13-fold higher: 40 µM for the first, 3 µM for the second.

With Nc1nc(O)c2c(n1)NCCN2 the Km was 130 µM.
